Drawing on ChEMBL document CHEMBL1143004, “Structure-activity relationship among purpurinimides and bacteriopurpurinimides: trifluoromethyl substituent enhanced the photosensitizing efficacy” (J Med Chem, 2007), this text covers Ratio and Activity for 9 compounds.

Data set [1] in a line: Ratio of drug level in tumor to skin of C3H mouse bearing RIF tumors after 24 hrs by IRS. The following applies: in vivo. The class given is ADME. In short, it runs like this: (§1)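 In vivo reflectance spectroscopy in female C3H/RIF or BALB/c/colon-26 mice. Baseline spectrum recorded via fiber bundles on tumor plus overlying skin and on normal skin. Drug 2.5–5.0 µmol/kg i.v. by tail vein, then spectra recorded up to 2 days. Post- to pre-injection spectral ratio compared in tumor versus skin. n = 3.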

The subject of a further data set is Colon 26. Put plainly: Photosensitizing efficacy in Balb/C mouse implanted with colon26 tumors measured as tumor free at 0.7 umol/kg and light dose 135 J/cm2 after 90 days. The class given is functional. In short, it runs like this:
(§2)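 Female C3H mice given s.c. RIF cells (3 × 10⁵) or female BALB/c mice given colon-26 cells (1 × 10⁶), both on right posterior shoulder. Drug in 1% Tween 80/HBSS given i.v. the day before light, hair depilated. At 24 h p.i., restrained unanaesthetized mice (10/group) got a 1 cm² argon-pumped dye laser spot, 135 J/cm² at 75 mW/cm². Tumor volume L·W²/2; cure = no palpable tumor.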

A short description of data set [2]: Photosensitizing efficacy in C3H mouse bearing RIF tumors measured as tumor free at 0.7 umol/kg and light dose 135 J/cm2 after 90 days. The class given is functional. In short, it runs like this:
as §2

A short description of data set [3]: Ratio of drug level in tumor to skin of Balb/C mouse implanted with colon26 tumor after 24 hrs by IRS. The class given is ADME. The note with it: in vivo. A digest of the protocol:
as §1

Another data set concerns RIF. Kind of data set: Photosensitizing efficacy in RIF cells after 48 hrs by MTT assay in presence of light. The class given is functional, cell-based. A digest of the protocol:
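RIF cells, 5 × 10³/well, seeded in α-MEM with 10% FCS. Next day drug added at 1.25–20 µM (formulated in 1% Tween 80/5% dextrose, diluted in medium), 24 h dark at 37 °C. Medium replaced, then 708 nm (purpurinimides) or 791 nm (bacteriopurpurinimides) at 3.2 mW/cm², 0.5–20 J/cm². After 48 h dark, MTT 4 h, DMSO, A560. Survival relative to dark and light controls; four wells per point, SD from three experiments.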

Data set [4] can be described thus: Photosensitizing efficacy in C3H mouse bearing RIF tumors measured as tumor free at 0.4 umol/kg and light dose 135 J/cm2 after 60 days. In kind it is functional. In short, it runs like this:
as §2

Take `CC[C@@H]1c2cc3[nH]c4c(c5nc(cc6[nH]c(cc(n2)[C@H]1C)c(C(C)OC)c6C)[C@@H](C)[C@@H]5CCC(=O)OC)C(=O)N(Cc1cc(C(F)(F)F)cc(C(F)(F)F)c1)C(=O)c4c3C` (stereo partly drawn): the Ratio in data set [1] turned out to be 1.91.
As for `CCCCOC(C)c1c(C)c2cc3nc(c4c5[nH]c(cc6nc(cc1[nH]2)C(C)=C6CC)c(C)c5C(=O)N(Cc1cc(C(F)(F)F)cc(C(F)(F)F)c1)C4=O)[C@@H](CCC(=O)Nc1ccc(CC(CN(CCN(CC(=O)O)CC(=O)O)CC(=O)O)N(CC(=O)O)CC(=O)O)cc1)[C@@H]3C` (stereo partly drawn), the Ratio in data set [1] is 3.68; in data set [3], 5.06. Further, the Activity (in the data set on Colon 26; in data set [2]) was 70% in each case.
Regarding `CCCCCCCOC(C)c1c(C)c2cc3nc(c4c5[nH]c(cc6nc(cc1[nH]2)[C@@H](C)[C@@H]6CC)c(C)c5C(=O)N(Cc1cc(C(F)(F)F)cc(C(F)(F)F)c1)C4=O)[C@@H](CCC(=O)OC)[C@@H]3C` (stereo partly drawn), the Ratio in data set [1] was 6.87.
On the same count and under the same terms, with `CCCCCCCOC(C)c1c(C)c2cc3nc(c4c5[nH]c(cc6nc(cc1[nH]2)C(C)=C6CC)c(C)c5C(=O)N(Cc1cc(C(F)(F)F)cc(C(F)(F)F)c1)C4=O)[C@@H](CCC(=O)OC)[C@@H]3C` (stereo partly drawn) the figure was 1.97.
With `CCCCOC(C)c1c(C)c2cc3nc(c4c5[nH]c(cc6nc(cc1[nH]2)C(C)=C6CC)c(C)c5C(=O)N(Cc1cc(C(F)(F)F)cc(C(F)(F)F)c1)C4=O)[C@@H](CCC(=O)OC)[C@@H]3C` (stereo partly drawn), the Activity result was “Dose-dependent effect” with RIF, 30% in the data set with Colon 26 and 30% in data set [2]. Besides, the Ratio came to 4.76 in data set [1] and 3.38 in data set [3].
`CCCCCCCCCCCCOC(C)c1c(C)c2cc3nc(c4c5[nH]c(cc6nc(cc1[nH]2)C(C)=C6CC)c(C)c5C(=O)N(Cc1cc(C(F)(F)F)cc(C(F)(F)F)c1)C4=O)[C@@H](CCC(=O)OC)[C@@H]3C` (stereo partly drawn): the Activity in data set [4] turned out to be 50%. Also, the Ratio in data set [1] is listed as 1.82.
Take `CCCCOC(C)c1c(C)c2cc3nc(c4c5[nH]c(cc6nc(cc1[nH]2)[C@@H](C)[C@@H]6CC)c(C)c5C(=O)N(Cc1cc(C(F)(F)F)cc(C(F)(F)F)c1)C4=O)[C@@H](CCC(=O)OC)[C@@H]3C` (stereo partly drawn): the Ratio in data set [1] is recorded as 5.3.
`CCCCCCCCCCCCOC(C)c1c(C)c2cc3nc(c4c5[nH]c(cc6nc(cc1[nH]2)[C@@H](C)[C@@H]6CC)c(C)c5C(=O)N(Cc1cc(C(F)(F)F)cc(C(F)(F)F)c1)C4=O)[C@@H](CCC(=O)OC)[C@@H]3C` (stereo partly drawn): the Activity in data set [4] was found to be 60%. Also, the Ratio in data set [1] turned out to be 8.89.
Take `CCC1=C(C)c2cc3[nH]c(cc4nc(c5c6[nH]c(cc1n2)c(C)c6C(=O)N(Cc1cc(C(F)(F)F)cc(C(F)(F)F)c1)C5=O)[C@@H](CCC(=O)OC)[C@@H]4C)c(C)c3C(C)OC` (stereo partly drawn): the Ratio in data set [1] was found to be 2.48.
